In ChEMBL document CHEMBL4052793, “Synthesis and Biological Evaluation of Paclitaxel and Camptothecin Prodrugs on the Basis of 2-Nitroimidazole” (ACS Med Chem Lett, 2017):

Assays:
[1] = Prodrug conversion in Pd/C assessed as SN38 formation at 1 mg after 2 hrs in presence of H2 by LC/MS method
Summary of the method: (§1)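 Chemical reduction over Pd/C under H2 in THF at 37 °C. Products were analysed to follow release of the parent drug.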

HT-29 [2] = test: Cytotoxicity against human HT-29 cells assessed as growth reduction under normoxic condition after 72 hrs by MTT assay; assay type: functional, cell-based; details: HT-29, 72 h
Summary of the method: (§2)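 H460 lung and HT29 colon carcinoma cells exposed to a range of compound concentrations for 72 h, either in air (normoxic) or under hypoxia (94% N2, 5% CO2, 1% O2). Viability/proliferation read by MTT; IC50 for proliferation inhibition.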

[3] = Selectivity ratio, IC50 for human H460 cells under normoxic condition to IC50 for human H460 cells under hypoxic condition; assay type: functional
[4] = Half life in ABS buffer at 10 uM at pH 5.0 by HPLC method; assay type: physicochemical
[5] = Drug degradation in human plasma assessed as compound half life at 10 uM by HPLC method; assay type: ADME, cell-free
Summary of the method: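 Incubated in human plasma in vitro; remaining prodrug followed by HPLC over time and half-life derived.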

[6] = Prodrug conversion assessed as Escherichia coli nitroreductase mediated SN38 reduction by measuring half life at 10 uM in presence of NADPH by HPLC method; assay type: ADME; details: isolated protein
Summary of the method: (§3)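 Prodrugs at 10 μM (1% DMSO) in PBS pH 7.4 incubated at 37 °C with E. coli nitroreductase (50 μg/mL) and NADPH (1 μmol/mL) for up to 1 h. Prodrug loss and active drug release tracked by HPLC.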

Mus musculus = species: Mus musculus; test: Drug degradation in mouse plasma assessed as compound half life at 10 uM by HPLC method
[7] = Prodrug conversion in Pd/C assessed as 2-aminoimidazole intermediate of 3C-SN38 formation at 1 mg after 2 hrs in presence of H2 by LC/MS method; summary of the method: as §1
NCI-H460 [8] = test: Cytotoxicity against human NCI-H460 cells assessed as growth reduction under hypoxic condition after 72 hrs by MTT assay; assay type: functional, cell-based; details: NCI-H460, 72 h; summary of the method: as §2
NCI-H460 [9] = test: Cytotoxicity against human NCI-H460 cells assessed as growth reduction under normoxic condition after 72 hrs by MTT assay; assay type: functional, cell-based; details: NCI-H460, 72 h; summary of the method: as §2
HT-29 [10] = test: Cytotoxicity against human HT-29 cells assessed as growth reduction under hypoxic condition after 72 hrs by MTT assay; assay type: functional, cell-based; details: HT-29, 72 h; summary of the method: as §2
HT-29 [11] = test: Selectivity ratio, IC50 for human HT-29 cells under normoxic condition to IC50 for human HT29 cells under hypoxic condition; assay type: functional
[12] = Half life in PBS buffer at 10 uM at pH 6.5 by HPLC method; assay type: physicochemical
[13] = Half life in PBS buffer at 10 uM at pH 7.4 by HPLC method; assay type: physicochemical
[14] = Prodrug conversion in Pd/C assessed as PTX formation at 1 mg after 2 hrs in presence of H2 by LC/MS method; summary of the method: as §1
[15] = Prodrug conversion in Pd/C assessed as 2-aminoimidazole intermediate of 3C-PTX formation at 1 mg after 2 hrs in presence of H2 by LC/MS method; summary of the method: as §1
[16] = Prodrug conversion in Pd/C assessed as 2-aminoimidazole intermediate of 2C-PTX formation at 1 mg after 2 hrs in presence of H2 by LC/MS method; summary of the method: as §1
[17] = Prodrug conversion assessed as Escherichia coli nitroreductase mediated 2-aminoimidazole intermediate of 2C-PTX formation at 10 uM after 1 hr in presence of NADPH by HPLC method; assay type: ADME; details: isolated protein; summary of the method: as §3
[18] = Drug level in Pd/C treated with 2C-PTX at 1 mg in presence of H2 after 2 hrs by LC/MS method; summary of the method: as §1
[19] = Drug level in Pd/C treated with 3C-PTX at 1 mg in presence of H2 after 2 hrs by LC/MS method; summary of the method: as §1
[20] = Drug level in Pd/C using 1 mg 3C-SN38 assessed as compound formation in presence of H2 after 2 hrs by LC/MS method; summary of the method: as §1

Structure (SMILES)	half-life at 10 µM [4] [h]	half-life at 10 µM [5] [h]	t1/2 [6]	half-life at 10 µM (Mus musculus) [h]	half-life at 10 µM [12] [h]	half-life at 10 µM [13] [h]	IC50 (HT-29 [2]) [nM]	Ratio IC50 [3]	IC50 (NCI-H460 [8]) [nM]	IC50 (NCI-H460 [9]) [nM]	IC50 (HT-29 [10]) [nM]	Ratio IC50 (HT-29 [11])	Drug metabolism [14]	further results
CC(=O)O[C@H]1C(=O)[C@@]2(C)[C@H]([C@H](OC(=O)c3ccccc3)[C@]3(O)C[C@H](OC(=O)[C@H](OC(=O)OCCCn4ccnc4[N+](=O)[O-])[C@@H](NC(=O)c4ccccc4)c4ccccc4)C(C)=C1C3(C)C)[C@]1(OC(C)=O)CO[C@@H]1C[C@@H]2O	> 48	6	<= 10 min	0.917	24	36	290	1.17	18	21	159	1.82	Metabolite detected	Drug metabolism [15]: Metabolite detected
CC(=O)O[C@H]1C(=O)[C@@]2(C)[C@H]([C@H](OC(=O)c3ccccc3)[C@]3(O)C[C@H](OC(=O)[C@H](O)[C@@H](NC(=O)c4ccccc4)c4ccccc4)C(C)=C1C3(C)C)[C@]1(OC(C)=O)CO[C@@H]1C[C@@H]2O [PACLITAXEL]	–	–	–	–	–	–	14	–	–	–	15	–	–	Drug metabolism [18]: Metabolite detected; Drug metabolism [19]: Metabolite detected
CCc1c2c(nc3ccc(O)cc13)-c1cc3c(c(=O)n1C2)COC(=O)[C@]3(O)CC [7-ETHYL-10-HYDROXYCAMPTOTHECIN]	–	–	–	–	–	–	96	1.06	47	–	119	0.82	–	Drug metabolism [20]: Metabolite detected

Further lines, with some results ahead:

half-life at 10 µM [4] [h]	half-life at 10 µM [5] [h]	t1/2 [6]	half-life at 10 µM (Mus musculus) [h]	half-life at 10 µM [12] [h]	half-life at 10 µM [13] [h]	Structure (SMILES)	IC50 (HT-29 [2]) [nM]	Ratio IC50 [3]	IC50 (NCI-H460 [8]) [nM]	IC50 (NCI-H460 [9]) [nM]	IC50 (HT-29 [10]) [nM]	Ratio IC50 (HT-29 [11])	Drug metabolism [14]	further results
40	2	<= 10 min	0.617	> 48	> 48	CCc1c2c(nc3ccc(O)cc13)-c1cc3c(c(=O)n1C2)COC(=O)[C@@]3(CC)OC(=O)OCCCn1ccnc1[N+](=O)[O-]	> 10000	2.03	99	201	6020	>1.67	–	Drug metabolism [1]: Metabolite detected; Drug metabolism [7]: Metabolite detected
48	2	<= 10 min	0.333	24	28	CC(=O)O[C@H]1C(=O)[C@@]2(C)[C@H]([C@H](OC(=O)c3ccccc3)[C@]3(O)C[C@H](OC(=O)[C@H](OC(=O)OCCn4ccnc4[N+](=O)[O-])[C@@H](NC(=O)c4ccccc4)c4ccccc4)C(C)=C1C3(C)C)[C@]1(OC(C)=O)CO[C@@H]1C[C@@H]2O	140	1.5	6	9	45	3.11	Metabolite detected	Drug metabolism [16]: Metabolite detected; Drug metabolism [17]: Metabolite_Notdetected
> 48	6	0.5 h	0.783	41	> 48	CCc1c2c(nc3ccc(O)cc13)-c1cc3c(c(=O)n1C2)COC(=O)[C@@]3(CC)OC(=O)OCCn1ccnc1[N+](=O)[O-]	> 10000	1.44	63	91	9560	>1.05	–	–
